pIC50: −log10 of the molar value. ≈ marks a conversion by molar mass, not a printed value. Calls of active or inactive are those of the source. The calls are words filed in the database; no cut-off is given here.
Columns and labels:
Plasmodium falciparum = assay: Antiplasmodial activity against multi drug-resistant Plasmodium falciparum K1 infected in human type A+ erythrocytes assessed as inhibition of [G-3H]hypoxanthine incorporation after 42 hrs by scintillation counting; format: functional, organism-based; conditions: for pIC50: K1, 42 h
NCI-H187 = assay: Cytotoxicity against human NCI-H187 cells by SRB assay; format: functional, cell-based
Method in brief: (§1)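 Colorimetric growth assay following the Skehan method, run on three human lines: KB (oral epidermal carcinoma), MCF7 (breast adenocarcinoma) and NCI-H187 (small cell lung).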

MCF7 = assay: Cytotoxicity against human MCF7 cells by SRB assay; format: functional, cell-based; method in brief: as §1
KB = assay: Cytotoxicity against human KB cells by SRB assay; format: functional, cell-based; method in brief: as §1

| SMILES | Activity (Plasmodium falciparum) | pIC50 (Plasmodium falciparum) | Activity (NCI-H187) | Activity (MCF7) | IC50 (KB) |
| --- | --- | --- | --- | --- | --- |
| CC(=O)OC[C@]12[C@H](OC(C)=O)[C@H](OC(C)=O)[C@@H]3[C@@H](OC(C)=O)[C@@]14O[C@@]3(C)COC(=O)c1cccnc1C(C)C(C)C(=O)O[C@@H]([C@H](OC(C)=O)[C@@H]2OC(=O)c1ccccc1)[C@]4(C)O (some centres undefined) | inactive | – | – | – | – |
| CC(=O)OC[C@@]12[C@H](OC(C)=O)[C@H](OC(C)=O)[C@@H]3[C@@H](OC(=O)c4ccccc4)[C@@]14O[C@@]3(C)COC(=O)c1cccnc1CC[C@H](C)C(=O)O[C@@H]([C@H](OC(C)=O)[C@@H]2OC(=O)c1ccccc1)[C@]4(C)O | – | 5.60 | – | – | – |
| CC(=O)OC[C@@]12[C@H](OC(C)=O)[C@H](OC(C)=O)[C@@H]3[C@@H](OC(=O)c4ccccc4)[C@@]14O[C@@]3(C)COC(=O)c1cccnc1CC[C@H](C)C(=O)O[C@@H]([C@H](OC(C)=O)[C@@H]2OC(C)=O)[C@]4(C)O | – | 5.51 | inactive | inactive | 46.7 µg/mL (≈ 53.8 µM) |
| CC(=O)OC[C@@]12[C@H](OC(C)=O)[C@@H](OC(C)=O)[C@@H]3[C@@H](OC(=O)c4ccccc4)[C@@]14O[C@@]3(C)COC(=O)c1cccnc1CC[C@](C)(OC(C)=O)C(=O)O[C@@H]([C@H](OC(C)=O)[C@@H]2OC(C)=O)[C@]4(C)O | – | 5.41 | – | – | – |
| CC(=O)OC[C@]12[C@H](OC(C)=O)[C@H](OC(C)=O)[C@@H]3[C@@H](OC(C)=O)[C@@]14O[C@@]3(C)COC(=O)c1cccnc1C(C)C(C)C(=O)O[C@@H]([C@H](OC(C)=O)[C@@H]2OC(C)=O)[C@]4(C)O (some centres undefined) | inactive | – | – | – | – |
| CC(=O)OC[C@@]12[C@H](OC(C)=O)[C@@H](OC(C)=O)[C@@H]3[C@@H](OC(C)=O)[C@@]14O[C@@]3(C)COC(=O)c1cccnc1[C@@H](C)[C@H](C)C(=O)O[C@@H]([C@H](OC(C)=O)[C@@H]2OC(=O)c1ccccc1)[C@]4(C)O | inactive | – | – | – | – |
| CC(=O)OC[C@@]12[C@H](OC(C)=O)[C@H](OC(C)=O)[C@@H]3[C@@H](OC(=O)c4ccccc4)[C@@]14O[C@@]3(C)COC(=O)c1cccnc1CC[C@](C)(OC(C)=O)C(=O)O[C@@H]([C@H](OC(C)=O)[C@@H]2OC(=O)c1ccccc1)[C@]4(C)O | – | 5.46 | – | – | – |
| CC(=O)OC[C@@]12[C@H](OC(C)=O)[C@H](OC(C)=O)[C@@H]3[C@@H](OC(=O)c4ccccc4)[C@@]14O[C@@]3(C)COC(=O)c1cccnc1CC[C@](C)(OC(C)=O)C(=O)O[C@@H]([C@H](OC(C)=O)[C@@H]2OC(C)=O)[C@]4(C)O [MEKONGENSINE] | – | 5.51 | inactive | inactive | 28.2 µg/mL (≈ 30.5 µM) |

— ChEMBL document CHEMBL1811885, “Antiplasmodial sesquiterpene alkaloids from the roots of Maytenus mekongensis” (J Nat Prod, 2011)
